Calls of active or inactive are those of the source. The rule behind the calls is not given here.
How the values were obtained:
Staphylococcus aureus = assay: Antimicrobial activity against Staphylococcus aureus ATCC 25923 assessed as zone of inhibition at 30 uL for 24 hrs at 37 degC by disk diffusion test; assay type: functional, organism-based
Summary of the method: (§1)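 Compound (30 µL of a fresh 1000 µg/mL DMSO stock) goes into a 6 mm well cut in Mueller Hinton agar inoculated with 0.1 mL broth culture adjusted to 0.5 McFarland (about 1×10^8 cells/mL). Plates are incubated 24 h at 37 °C, then zone of inhibition diameter is measured in mm.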

Caco-2 [1] = assay: Induction of necrosis in human Caco2 cells at 20 uM after 48 hrs by Hoechst 33258/propidium iodide staining based phase contrast microscopic analysis; assay type: functional
Summary of the method: (§2)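 Cells in 48-well plates treated with 0.5, 10, 20 or 40 µM for 24 and 48 h. Values are read at 48 h, 20 µM for test agents and 0.5 µM for controls. Staining is Hoechst 33258/propidium iodide double staining with fluorescence microscopy. Blue nuclei are viable or early-to-mid apoptotic, and pink nuclei are late apoptotic or necrotic. Apoptosis and necrosis are scored from chromatin condensation as % of cells. Cells are grown at 37 °C in 5% CO2 in RPMI, DMEM or McCoy's 5A with 10–15% heat-inactivated FCS.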

Nakaseomyces glabratus = assay: Antimicrobial activity against Candida glabrata assessed as zone of inhibition at 30 uL for 24 hrs at 30 degC by disk diffusion test; assay type: functional, organism-based
Summary of the method: (§3)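 Agar well diffusion on Mueller Hinton agar seeded with 0.1 mL broth culture (18–24 h), adjusted to 0.5 McFarland (about 1×10^8 bacteria or 1×10^6 yeast cells/mL). A 6 mm well is filled with 30 µL of compound from a fresh 1000 µg/mL DMSO stock. Plates are held at 30 °C for 24 h and inhibition zone diameter is read in mm.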

Bacillus cereus [2] = assay: Antimicrobial activity against Bacillus cereus ATCC 11778 assessed as zone of inhibition at 30 uL for 24 hrs at 30 degC by disk diffusion test; assay type: functional; summary of the method: as §3
Bacillus subtilis [3] = assay: Antimicrobial activity against Bacillus subtilis ATCC 6633 for 24 hrs by microdillution method; assay type: functional
Summary of the method: (§4)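 Broth microdilution. Compound is dissolved in DMSO (2 mg/mL) and diluted in Mueller Hinton broth as two-fold serial dilutions from 256 to 0.125 µg/mL. Bacteria are pre-grown in nutrient broth at 30 °C, and the final inoculum is about 10^6 cfu/mL. Tests are incubated 37 °C for 24 h. MIC is the lowest concentration giving complete inhibition. Streptomycin is the positive control.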

MCF7 [4] = assay: Antiproliferative activity against human MCF7 cells after 24 and 72 hrs by MTT assay; assay type: functional, cell-based
Summary of the method: (§5)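 ATCC human cell lines are kept in RPMI, DMEM or McCoy's 5A with 10–15% heat-inactivated FCS at 37 °C and 5% CO2. They are seeded at 1×10^4–1×10^5 cells/mL in 48-well plates and exposed to 0.5, 10, 20 or 40 µM. Viability is read by MTT (590 nm) at 24 and 72 h. Growth is expressed relative to untreated cells and IC50 is fitted, in triplicate.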

HL-60 [5] = assay: Antiproliferative activity against human HL60 cells after 24 and 72 hrs by MTT assay; assay type: functional, cell-based; summary of the method: as §5
Bacillus cereus [6] = assay: Antimicrobial activity against Bacillus cereus ATCC 11778 for 24 hrs by microdillution method; assay type: functional; summary of the method: as §4
Klebsiella pneumoniae = assay: Antimicrobial activity against Klebsiella pneumoniae ATCC 13882 assessed as zone of inhibition at 30 uL for 24 hrs at 37 degC by disk diffusion test; assay type: functional, organism-based; summary of the method: as §1
Caco-2 [7] = assay: Induction of apoptosis in human Caco2 cells at 20 uM after 48 hrs by Hoechst 33258/propidium iodide staining based phase contrast microscopic analysis; assay type: functional; summary of the method: as §2
HT-29 [8] = assay: Induction of necrosis in human HT-29 cells at 20 uM after 48 hrs by Hoechst 33258/propidium iodide staining based phase contrast microscopic analysis; assay type: functional; summary of the method: as §2
[9] = Antiproliferative activity against human Saos2 cells after 24 and 72 hrs by MTT assay; assay type: functional, cell-based; settings: SAOS-2; summary of the method: as §5
Bacillus thuringiensis [10] = assay: Antimicrobial activity against Bacillus thuringiensis assessed as zone of inhibition at 30 uL for 24 hrs at 30 degC by disk diffusion test; assay type: functional; summary of the method: as §3
Caco-2 [11] = assay: Antiproliferative activity against human Caco2 cells after 24 and 72 hrs by MTT assay; assay type: functional, cell-based; summary of the method: as §5
Escherichia coli = assay: Antimicrobial activity against Escherichia coli ATCC 25922 assessed as zone of inhibition at 30 uL for 24 hrs at 37 degC by disk diffusion test; assay type: functional, organism-based; summary of the method: as §1
Bacillus thuringiensis [12] = assay: Antimicrobial activity against Bacillus thuringiensis for 24 hrs by microdillution method; assay type: functional; summary of the method: as §4
SAOS-2 [13] = assay: Induction of necrosis in human Saos2 cells at 20 uM after 48 hrs by Hoechst 33258/propidium iodide staining based […] microscopic analysis; assay type: functional; summary of the method: as §2
Cyberlindnera jadinii = assay: Antimicrobial activity against Candida utilis ATCC 9950 assessed as zone of inhibition at 30 uL for 24 hrs at 30 degC by disk diffusion test; assay type: functional, organism-based; summary of the method: as §3
SAOS-2 [14] = assay: Induction of apoptosis in human Saos2 cells at 20 uM after 48 hrs by Hoechst 33258/propidium iodide staining based phase contrast microscopic analysis; assay type: functional; summary of the method: as §2
[15] = test system: Staphylococcus epidermidis; assay: Antimicrobial activity against Staphylococcus epidermidis ATCC 12228 assessed as zone of inhibition at 30 uL for 24 hrs at 37 degC by disk diffusion test; assay type: functional, organism-based; summary of the method: as §1
Proteus vulgaris = assay: Antimicrobial activity against Proteus vulgaris ATCC 33420 assessed as zone of inhibition at 30 uL for 24 hrs at 37 degC by disk diffusion test; assay type: functional, organism-based; summary of the method: as §1
Bacillus subtilis [16] = assay: Antimicrobial activity against Bacillus subtilis ATCC 6633 assessed as zone of inhibition at 30 uL for 24 hrs at 30 degC by disk diffusion test; assay type: functional; summary of the method: as §3
Candida tropicalis = assay: Antimicrobial activity against Candida tropicalis assessed as zone of inhibition at 30 uL for 24 hrs at 30 degC by disk diffusion test; assay type: functional, organism-based; summary of the method: as §3
MCF7 [17] = assay: Induction of necrosis in human MCF7 cells at 20 uM after 48 hrs by Hoechst 33258/propidium iodide staining based phase contrast microscopic analysis; assay type: functional; summary of the method: as §2
HeLa [18] = assay: Induction of apoptosis in human HeLa cells at 20 uM after 48 hrs by Hoechst 33258/propidium iodide staining based phase contrast microscopic analysis; assay type: functional; summary of the method: as §2
HeLa [19] = assay: Induction of necrosis in human HeLa cells at 20 uM after 48 hrs by Hoechst 33258/propidium iodide staining based phase contrast microscopic analysis; assay type: functional; summary of the method: as §2
Salmonella typhimurium = assay: Antimicrobial activity against Salmonella typhimurium ATCC 14028 assessed as zone of inhibition at 30 uL for 24 hrs at 37 degC by disk diffusion test; assay type: functional, organism-based; settings: Salmonella enterica subsp. enterica serovar Typhimurium; summary of the method: as §1
Micrococcus luteus = assay: Antimicrobial activity against Micrococcus luteus ATCC 9341 assessed as zone of inhibition at 30 uL for 24 hrs at 30 degC by disk diffusion test; assay type: functional, organism-based; summary of the method: as §3
HL-60 [20] = assay: Induction of apoptosis in human HL60 cells at 20 uM after 48 hrs by Hoechst 33258/propidium iodide staining based phase contrast microscopic analysis; assay type: functional; summary of the method: as §2
HeLa [21] = assay: Antiproliferative activity against human HeLa cells after 24 and 72 hrs by MTT assay; assay type: functional, cell-based; summary of the method: as §5
MCF7 [22] = assay: Induction of apoptosis in human MCF7 cells at 20 uM after 48 hrs by Hoechst 33258/propidium iodide staining based phase contrast microscopic analysis; assay type: functional; summary of the method: as §2
HT-29 [23] = assay: Induction of apoptosis in human HT-29 cells at 20 uM after 48 hrs by Hoechst 33258/propidium iodide staining based phase contrast microscopic analysis; assay type: functional; summary of the method: as §2
Candida albicans = assay: Antimicrobial activity against Candida albicans ATCC 10231 assessed as zone of inhibition at 30 uL for 24 hrs at 30 degC by disk diffusion test; assay type: functional, organism-based; summary of the method: as §3
Saccharomyces cerevisiae = assay: Antimicrobial activity against Saccharomyces cerevisiae ATCC 9763 assessed as zone of inhibition at 30 uL for 24 hrs at 30 degC by disk diffusion test; assay type: functional, organism-based; summary of the method: as §3
Enterococcus faecalis = assay: Antimicrobial activity against Enterococcus faecalis ATCC 29212 assessed as zone of inhibition at 30 uL for 24 hrs at 37 degC by disk diffusion test; assay type: functional, organism-based; summary of the method: as §1
Pseudomonas aeruginosa = assay: Antimicrobial activity against Pseudomonas aeruginosa ATCC 35032 assessed as zone of inhibition at 30 uL for 24 hrs at 37 degC by disk diffusion test; assay type: functional, organism-based; summary of the method: as §1
HL-60 [24] = assay: Induction of necrosis in human HL60 cells at 20 uM after 48 hrs by Hoechst 33258/propidium iodide staining based phase contrast microscopic analysis; assay type: functional; summary of the method: as §2
HT-29 [25] = assay: Antiproliferative activity against human HT-29 cells after 24 and 72 hrs by MTT assay; assay type: functional, cell-based; summary of the method: as §5

MIC (Bacillus subtilis [3]): inactive
IC50 (MCF7 [4]): 9.9 µM
IC50 (HL-60 [5]): 8.68 µM
MIC (Bacillus cereus [6]): inactive
IC50 (Caco-2 [11]): 20.3 µM
MIC (Bacillus thuringiensis [12]): inactive
IC50 (HeLa [21]): 40.3 µM
IC50 (HT-29 [25]): 21.4 µM
Compound: CC(=O)O[C@H]1CC[C@]2(C)[C@H]3CC=C4[C@@H]5CC(C)(C)CC[C@]5(C(=O)OCc5ccccc5)CC[C@@]4(C)[C@]3(C)CC[C@H]2[C@]1(C)/C=N/O
diameter of the inhibition zone (DIZ) (Staphylococcus aureus): inactive
Activity (Caco-2 [1]): 33%
diameter of the inhibition zone (DIZ) (Nakaseomyces glabratus): inactive
diameter of the inhibition zone (DIZ) (Bacillus cereus [2]): inactive
diameter of the inhibition zone (DIZ) (Klebsiella pneumoniae): inactive
Activity (Caco-2 [7]): 19%
Activity (HT-29 [8]): 14%
IC50 [9]: 11.7 µM
diameter of the inhibition zone (DIZ) (Bacillus thuringiensis [10]): inactive
diameter of the inhibition zone (DIZ) (Escherichia coli): inactive
Activity (SAOS-2 [13]): 44%
diameter of the inhibition zone (DIZ) (Cyberlindnera jadinii): inactive
Activity (SAOS-2 [14]): 24%
diameter of the inhibition zone (DIZ) [15]: inactive
diameter of the inhibition zone (DIZ) (Proteus vulgaris): inactive
diameter of the inhibition zone (DIZ) (Bacillus subtilis [16]): inactive
diameter of the inhibition zone (DIZ) (Candida tropicalis): inactive
Activity (MCF7 [17]): 48%
Activity (HeLa [18]): 15%
Activity (HeLa [19]): 50%
diameter of the inhibition zone (DIZ) (Salmonella typhimurium): inactive
diameter of the inhibition zone (DIZ) (Micrococcus luteus): inactive
Activity (HL-60 [20]): 5%
Activity (MCF7 [22]): 10%
Activity (HT-29 [23]): 24%
diameter of the inhibition zone (DIZ) (Candida albicans): inactive
diameter of the inhibition zone (DIZ) (Saccharomyces cerevisiae): inactive
diameter of the inhibition zone (DIZ) (Enterococcus faecalis): inactive
diameter of the inhibition zone (DIZ) (Pseudomonas aeruginosa): inactive
Activity (HL-60 [24]): 50%

Reference: ChEMBL document CHEMBL3297654, “Synthesis, antimicrobial and cytotoxic activities, and structure-activity relationships of gypsogenin derivatives against human cancer cells” (Eur J Med Chem, 2014)
